This is an account of results in ChEMBL document CHEMBL3779840, “Discovery of 2-((3-Amino-4-methylphenyl)amino)-N-(2-methyl-5-(3-(trifluoromethyl)benzamido)phenyl)-4-(methylamino)pyrimidine-5-carboxamide (CHMFL-ABL-053) as a Potent, Selective, and Orally Available BCR-ABL/SRC/p38 Kinase Inhibitor for Chronic Myeloid Leukemia” (J Med Chem, 2016).

A short description of series [1]: Antiproliferative activity against human U937 cells assessed as cell viability after 72 hrs by CellTiter-Glo or CCK-8 assay. It counts as functional. Conditions: U-937, 72 h. A general note: ATP-based viability assays read luminescence as a measure of living cells.
For a further series, the system named is MV4-11. Kind of series: Antiproliferative activity against human MV4-11 cells assessed as cell viability after 72 hrs by CellTiter-Glo or CCK-8 assay. It counts as functional. Conditions: MV4-11, 72 h.
In series [2] the test system is K562. Briefly: Induction of cell cycle arrest in human K562 cells assessed as accumulation at G0/G1-phase after 12 hrs by propidium iodide/RNase staining based flow cytometry. It counts as functional.
A further series has as its system KU812 cell line. Kind of series: Induction of cell cycle arrest in human KU812 cells assessed as accumulation at G0/G1-phase after 12 hrs by propidium iodide/RNase staining based flow cytometry. Type of series: functional. (In general: Flow cytometry measures light scatter and fluorescence of single cells or particles in a stream.)
Series [3] has as its target T1, Bcr/Abl fusion protein (Homo sapiens) (UniProt P00519+P11274). Conditions: BaF3.
The subject of a further series is Mus musculus. Kind of series: Toxicity in nu/nu mouse xenografted with K562 cells assessed as decrease in body weight at 25 and 50 mg/kg/day, qd administered through oral gavage for 16 days measured every day during compound dosing. It counts as organism-based. Conditions: in vivo, 384 h. In a few lines:
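Female nu/nu mice carrying established K562 xenografts received oral treatment once daily at 25.0 or 50.0 mg/kg/d, or vehicle, starting when tumours reached 200 to 400 mm3. There were 5 animals per group and dosing lasted 16 days. Body weight was expressed relative to initial weight (set as 100%), and mortality was recorded. Data are given as mean ± SEM.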

Series [4] deals with K562. Briefly: Induction of apoptosis in human K562 cells assessed as increase in cleaved caspase3 level at 100 nM after 48 hrs by immunoblotting method. Type of series: functional, cell-based. Background: A western blot detects proteins with antibodies after separation by electrophoresis.
Series [5] concerns Bcr/Abl fusion protein (Homo sapiens), P00519+P11274 [Y253F]. Conditions: BaF3.
Series [6] is described as follows: Half life in Sprague-Dawley rat at 1 mg/kg, iv. Type of series: ADME, organism-based. Conditions: in vivo.
The target in series [7] is T1, Bcr/Abl fusion protein (Homo sapiens). Briefly: Inhibition of BCR/ABL in human MEG01 cells assessed as downregulation of Stat5 phosphorylation at […] site after 1 hr by immunoblotting method. Type of series: cell-based. Conditions: MEG-01. A digest of the protocol:
(§1)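 KU812, K562 and MEG-01 cells were exposed to compound at the indicated concentrations for 1 h. Whole-cell lysates were then analysed by Western blot for phosphorylated signaling proteins.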

Series [8] is described as follows: AUC(0 to t) in Sprague-Dawley rat at 10 mg/kg, po. It counts as ADME, organism-based. Conditions: in vivo.
In series [9] the test system is K562. Kind of series: Antiproliferative activity against human K562 cells xenografted in nu/nu mouse at 25 and 50 mg/kg/day, qd administered through oral gavage measured after 16 days by Ki-67 staining-based immunohistochemical analysis. It counts as functional, organism-based. A digest of the protocol:
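Female nu/nu mice bore established K562 xenografts and received daily oral dosing at 25.0 or 50.0 mg/kg/d, or vehicle, starting when tumors reached 200 to 400 mm3, for 16 days. Groups had 5 animals; data are mean ± SEM. Tumor size and body weight were normalized to initial values, and final tumor weight was recorded. Tumor tissue was stained with HE, Ki-67 and TUNEL.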

Another series has as its system MEG-01. Kind of series: Induction of cell cycle arrest in human MEG01 cells assessed as accumulation at G0/G1-phase after 12 hrs by propidium iodide/RNase staining based flow cytometry. It counts as functional.
The target in series [10] is T2, Mitogen-activated protein kinase 14 (Homo sapiens, UniProt Q16539). Kind of series: Inhibition of full length recombinant GST-tagged human p38-alpha expressed in Escherichia coli. A digest of the protocol:
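IC50 values were determined with the Invitrogen SelectScreen biochemical kinase assay.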

Series [11] has as its target T1, Bcr/Abl fusion protein (Homo sapiens). Briefly: Inhibition of BCR/ABL in human K562 cells assessed as downregulation of CrkL phosphorylation at […] site after 1 hr by immunoblotting method. Type of series: cell-based. In a few lines:
as §1

Series [12] shares this target. Kind of series: Inhibition of BCR/ABL in human K562 cells assessed as downregulation of ERK phosphorylation at Thr202/Tyr204 site after 1 hr by immunoblotting method. Type of series: cell-based. A digest of the protocol: as §1
Series [13] is described as follows: Antiproliferative activity against […] CHL cells assessed as cell viability after 72 hrs by CellTiter-Glo or CCK-8 assay. It counts as cell-based, Cricetulus griseus. Conditions: chinese hamster.
Series [14] can be described thus: Apparent volume of distribution in Sprague-Dawley rat at 1 mg/kg, iv. It counts as ADME, organism-based. Conditions: in vivo, read-out: Vd(app).
The nature of series [15]: AUC(0 to infinity) in Sprague-Dawley rat at 1 mg/kg, iv. Type of series: ADME, organism-based. Details: dose 1 mg/kg, route intravenous, time infinity. Conditions: in vivo.
Series [16] deals with Bcr/Abl fusion protein (Homo sapiens), P00519+P11274 [M351T]. Conditions: BaF3.
Series [17] deals with T1, Bcr/Abl fusion protein (Homo sapiens). Kind of series: Inhibition of BCR/ABL autophosphorylation at Y245 site in human KU812 cells at 300 nM after 1 hr by immunoblotting method. Type of series: cell-based. In a few lines: as §1
In series [18] the target is T2, Mitogen-activated protein kinase 14. Kind of series: Inhibition of P38-alpha phosphorylation in human KU812 cells at 0.01 to 3 uM after 1 hr by immunoblotting method. Type of series: cell-based. A digest of the protocol: as §1
The target in series [19] is T3, Discoidin domain-containing receptor 2 (Homo sapiens) (UniProt Q16832).
T3 sequence (whole entry): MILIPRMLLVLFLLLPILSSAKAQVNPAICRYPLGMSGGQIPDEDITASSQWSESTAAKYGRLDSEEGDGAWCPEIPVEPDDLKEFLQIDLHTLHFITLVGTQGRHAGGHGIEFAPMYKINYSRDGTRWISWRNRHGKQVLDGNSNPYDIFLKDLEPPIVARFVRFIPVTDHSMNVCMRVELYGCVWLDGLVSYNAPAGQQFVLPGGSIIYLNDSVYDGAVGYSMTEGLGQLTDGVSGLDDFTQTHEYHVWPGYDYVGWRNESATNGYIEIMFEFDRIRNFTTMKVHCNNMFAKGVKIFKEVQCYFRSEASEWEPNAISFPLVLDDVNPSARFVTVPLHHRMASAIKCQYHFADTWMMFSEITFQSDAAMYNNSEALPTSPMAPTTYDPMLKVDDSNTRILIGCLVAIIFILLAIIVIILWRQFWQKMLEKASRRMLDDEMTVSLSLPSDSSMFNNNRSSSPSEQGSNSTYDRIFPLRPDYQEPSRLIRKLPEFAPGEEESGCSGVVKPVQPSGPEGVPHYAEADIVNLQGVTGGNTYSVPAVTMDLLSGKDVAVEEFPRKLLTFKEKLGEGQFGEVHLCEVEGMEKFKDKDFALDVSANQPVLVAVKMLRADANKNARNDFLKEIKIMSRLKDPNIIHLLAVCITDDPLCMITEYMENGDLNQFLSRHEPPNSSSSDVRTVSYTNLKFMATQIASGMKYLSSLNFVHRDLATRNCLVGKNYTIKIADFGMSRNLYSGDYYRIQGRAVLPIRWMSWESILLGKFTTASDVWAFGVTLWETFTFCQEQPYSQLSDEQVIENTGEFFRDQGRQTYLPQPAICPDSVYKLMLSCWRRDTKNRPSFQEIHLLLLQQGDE
Conditions: BaF3.

Series [20] deals with Proto-oncogene tyrosine-protein kinase Src (Homo sapiens, UniProt P12931). Briefly: Inhibition of SRC phosphorylation in human KU812 cells at 0.01 to 3 uM after 1 hr by immunoblotting method. It counts as cell-based. In a few lines:
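Cells were treated for 1 h at the indicated concentrations. Whole-cell lysates were then analysed by Western blot for phosphorylation of signalling proteins in the BCR-ABL pathway.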

Calls of active or inactive are those of the source. No cut-off for these calls is given here. Bounds are passed on as bounds.

T1 sequence (P00519 whole entry, looked up, the tested form may be a part): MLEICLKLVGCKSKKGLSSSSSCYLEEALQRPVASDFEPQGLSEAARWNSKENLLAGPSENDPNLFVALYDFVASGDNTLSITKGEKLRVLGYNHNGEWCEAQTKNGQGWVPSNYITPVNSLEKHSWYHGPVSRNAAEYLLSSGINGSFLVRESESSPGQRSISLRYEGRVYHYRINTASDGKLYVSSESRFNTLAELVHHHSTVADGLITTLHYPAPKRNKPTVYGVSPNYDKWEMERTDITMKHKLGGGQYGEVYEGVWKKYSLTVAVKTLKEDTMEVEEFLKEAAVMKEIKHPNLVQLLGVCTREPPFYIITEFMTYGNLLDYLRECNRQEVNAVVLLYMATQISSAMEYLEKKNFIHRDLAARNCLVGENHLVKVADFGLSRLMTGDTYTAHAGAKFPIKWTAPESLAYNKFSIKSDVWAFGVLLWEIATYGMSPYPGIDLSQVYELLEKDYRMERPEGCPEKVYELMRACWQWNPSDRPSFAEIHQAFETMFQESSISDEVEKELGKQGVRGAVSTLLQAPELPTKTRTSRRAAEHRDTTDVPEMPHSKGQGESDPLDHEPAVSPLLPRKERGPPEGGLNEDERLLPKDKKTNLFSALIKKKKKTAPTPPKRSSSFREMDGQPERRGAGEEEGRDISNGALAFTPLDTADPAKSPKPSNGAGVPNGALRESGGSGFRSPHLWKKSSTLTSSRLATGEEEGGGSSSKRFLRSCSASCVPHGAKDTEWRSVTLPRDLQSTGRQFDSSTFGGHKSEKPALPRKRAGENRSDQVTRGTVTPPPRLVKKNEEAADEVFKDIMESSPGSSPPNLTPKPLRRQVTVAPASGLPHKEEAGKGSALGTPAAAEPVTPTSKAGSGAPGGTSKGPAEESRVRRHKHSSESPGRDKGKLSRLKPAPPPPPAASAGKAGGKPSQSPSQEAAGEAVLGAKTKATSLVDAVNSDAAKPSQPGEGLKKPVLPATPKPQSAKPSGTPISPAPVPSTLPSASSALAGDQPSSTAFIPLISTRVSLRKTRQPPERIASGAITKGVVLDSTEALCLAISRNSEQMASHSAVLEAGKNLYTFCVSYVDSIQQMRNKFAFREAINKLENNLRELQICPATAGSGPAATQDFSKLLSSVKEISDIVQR
T1 sequence (P11274 whole entry, looked up, the tested form may be a part): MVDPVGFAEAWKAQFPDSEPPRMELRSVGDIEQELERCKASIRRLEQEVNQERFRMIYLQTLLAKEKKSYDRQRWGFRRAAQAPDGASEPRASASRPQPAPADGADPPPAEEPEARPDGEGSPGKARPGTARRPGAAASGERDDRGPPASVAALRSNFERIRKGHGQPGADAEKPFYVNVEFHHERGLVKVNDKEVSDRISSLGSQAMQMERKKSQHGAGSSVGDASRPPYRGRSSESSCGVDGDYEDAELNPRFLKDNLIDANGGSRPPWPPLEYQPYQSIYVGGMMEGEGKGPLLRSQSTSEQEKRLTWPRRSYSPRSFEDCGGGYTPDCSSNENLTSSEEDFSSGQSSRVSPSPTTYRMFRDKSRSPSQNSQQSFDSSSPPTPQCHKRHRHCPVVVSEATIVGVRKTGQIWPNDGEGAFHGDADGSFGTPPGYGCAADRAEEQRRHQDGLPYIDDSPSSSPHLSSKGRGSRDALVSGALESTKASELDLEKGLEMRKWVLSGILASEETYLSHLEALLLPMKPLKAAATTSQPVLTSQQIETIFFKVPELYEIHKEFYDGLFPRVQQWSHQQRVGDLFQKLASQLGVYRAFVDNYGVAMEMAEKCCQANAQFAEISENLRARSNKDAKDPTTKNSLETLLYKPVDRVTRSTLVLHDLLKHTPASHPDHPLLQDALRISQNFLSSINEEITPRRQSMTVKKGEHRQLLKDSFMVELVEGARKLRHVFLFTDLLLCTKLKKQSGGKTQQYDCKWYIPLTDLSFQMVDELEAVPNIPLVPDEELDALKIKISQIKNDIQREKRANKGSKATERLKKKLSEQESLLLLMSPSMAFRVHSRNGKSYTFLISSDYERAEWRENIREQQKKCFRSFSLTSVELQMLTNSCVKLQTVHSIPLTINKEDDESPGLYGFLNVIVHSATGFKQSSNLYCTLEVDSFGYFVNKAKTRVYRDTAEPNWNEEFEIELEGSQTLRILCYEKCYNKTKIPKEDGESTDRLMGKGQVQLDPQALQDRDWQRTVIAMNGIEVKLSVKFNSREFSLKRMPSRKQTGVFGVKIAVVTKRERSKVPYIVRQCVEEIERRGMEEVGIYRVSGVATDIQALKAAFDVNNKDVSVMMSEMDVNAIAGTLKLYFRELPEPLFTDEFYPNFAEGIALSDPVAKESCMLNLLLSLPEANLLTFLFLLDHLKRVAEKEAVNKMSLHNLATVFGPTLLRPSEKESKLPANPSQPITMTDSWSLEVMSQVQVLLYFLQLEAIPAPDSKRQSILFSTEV
T2 sequence (Q16539 whole entry): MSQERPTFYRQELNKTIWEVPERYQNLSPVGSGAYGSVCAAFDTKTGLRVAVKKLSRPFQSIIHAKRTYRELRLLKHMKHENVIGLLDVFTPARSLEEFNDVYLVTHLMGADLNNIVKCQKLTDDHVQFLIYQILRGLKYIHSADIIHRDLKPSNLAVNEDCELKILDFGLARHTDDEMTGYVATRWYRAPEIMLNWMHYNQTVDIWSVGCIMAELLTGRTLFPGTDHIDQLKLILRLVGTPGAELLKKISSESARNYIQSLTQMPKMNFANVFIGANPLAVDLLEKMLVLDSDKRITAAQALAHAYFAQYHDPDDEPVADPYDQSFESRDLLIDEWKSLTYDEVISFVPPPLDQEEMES
Sequence of Proto-oncogene tyrosine-protein kinase Src (P12931 2-536 limits assumed): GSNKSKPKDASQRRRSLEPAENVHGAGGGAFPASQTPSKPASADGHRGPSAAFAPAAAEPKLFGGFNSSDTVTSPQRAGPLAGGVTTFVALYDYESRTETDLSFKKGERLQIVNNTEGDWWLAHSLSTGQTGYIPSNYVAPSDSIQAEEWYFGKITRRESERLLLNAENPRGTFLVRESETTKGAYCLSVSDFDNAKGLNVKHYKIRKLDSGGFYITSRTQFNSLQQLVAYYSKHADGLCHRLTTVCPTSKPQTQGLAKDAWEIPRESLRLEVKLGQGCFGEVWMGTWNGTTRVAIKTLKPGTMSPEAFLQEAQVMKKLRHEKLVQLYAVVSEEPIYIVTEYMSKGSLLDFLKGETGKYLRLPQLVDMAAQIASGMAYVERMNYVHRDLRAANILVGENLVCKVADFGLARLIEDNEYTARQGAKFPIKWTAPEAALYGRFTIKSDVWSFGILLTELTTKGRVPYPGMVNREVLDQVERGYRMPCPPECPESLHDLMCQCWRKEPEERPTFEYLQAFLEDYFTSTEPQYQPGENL

For orientation: GI50 means the concentration that inhibits growth by half. One may read the half-life as how long it takes for the measured level to halve. Low values mean rapid decline, high ones slow decline. The AUC(0-t) is the area under the concentration-time curve up to a stated or last time point. Read a high AUC(0-t) as more exposure. For orientation: IC50 means the concentration at which inhibition is half-maximal. Usually AUC(0-inf) stands for total exposure, with the tail of the curve extrapolated. As for `CNc1nc(Nc2ccc(C)c(N)c2)ncc1C(=O)Nc1cc(NC(=O)c2cccc(C(F)(F)F)c2)ccc1C`, the GI50 is more than 10 µM in series [1]; 8 µM with MV4-11; 7 nM in series [3]; 363 nM in series [5]; 45 nM in series [16]; more than 10 µM in [19]. For the same compound, the Activity entry in the series on K562 [2] was “Dose-dependent effect”; in the series with KU812 cell line, “Dose-dependent effect”; in the series on Mus musculus, “Non-toxic”; with MEG-01, “Dose-dependent effect”. Moreover, the outcome in the series on K562 [4] and with K562 [9] was Active. For the same compound, in series [6], the half-life was 169 min. Moreover, the inhibition result in series [7], in [11] and in [12] was “Dose-dependent effect” each time. This compound displayed an AUC(0-t) in series [8] of 1720 ng·h/mL. Also, the IC50 in series [10] stood at 62 nM. Moreover, the GI50 at 72 h in [13] was more than 10 µM. Also, the Vd in [14] turned out to be 6.03 L/kg. The compound also came in with an AUC(0-inf) in series [15] of 721 ng·h/mL. The inhibition entry in series [17] and in series [18] was “Active” each time. Further, the inhibition result in [20] was “inactive”.
